Test results taken from ChEMBL document CHEMBL1687804, “Comparative efficacies of human simulated exposures of telavancin and vancomycin against methicillin-resistant Staphylococcus aureus with a range of vancomycin MICs in a murine pneumonia model” (Antimicrob Agents Chemother, 2010).
In brackets after ≈: the same amount, converted by molar mass. Activity calls are given as the source filed them. No cut-off for these calls is given here.

How the values were obtained:
Staphylococcus aureus [1] = experiment: Antibacterial activity against vancomycin-heteroresistant Staphylococcus aureus isolate 38 (Mu3) by broth microdilution assay; format: functional
Summary of the method: (§1)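 MIC by broth microdilution using dry-form panels, run in triplicate per isolate; modal MIC reported. Isolates were stored at −80°C in skim milk and subcultured twice on Trypticase soy agar with 5% sheep blood at 35°C before use.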

Staphylococcus aureus [2] = experiment: Antibacterial activity against vancomycin-intermediate Staphylococcus aureus isolate 454 (NRS404) by broth microdilution assay; format: functional; summary of the method: as §1
Staphylococcus aureus [3] = experiment: Antibacterial activity against hospital-associated methicillin-resistant Staphylococcus aureus isolate 152 by broth microdilution assay; format: functional; summary of the method: as §1
Staphylococcus aureus [4] = experiment: Antibacterial activity against hospital-associated methicillin-resistant Staphylococcus aureus isolate 412 by broth microdilution assay; format: functional; summary of the method: as §1
Staphylococcus aureus [5] = experiment: Antibacterial activity against vancomycin-intermediate Staphylococcus aureus isolate 440 (A6298) by broth microdilution assay; format: functional; summary of the method: as §1
Staphylococcus aureus [6] = experiment: Antibacterial activity against hospital-associated methicillin-resistant Staphylococcus aureus isolate 56 (494) by broth microdilution assay; format: functional; summary of the method: as §1
Staphylococcus aureus [7] = experiment: Antibacterial activity against hospital-associated methicillin-resistant Staphylococcus aureus isolate 336 by broth microdilution assay; format: functional; summary of the method: as §1
Staphylococcus aureus [8] = experiment: Antibacterial activity against vancomycin-intermediate Staphylococcus aureus isolate 453 (NRS23) by broth microdilution assay; format: functional; summary of the method: as §1
Staphylococcus aureus [9] = experiment: Antibacterial activity against hospital-associated methicillin-resistant Staphylococcus aureus isolate 360 by broth microdilution assay; format: functional; summary of the method: as §1
Staphylococcus aureus [10] = experiment: Antibacterial activity against community-associated methicillin-resistant Staphylococcus aureus isolate 156 by broth microdilution assay; format: functional; summary of the method: as §1
Staphylococcus aureus [11] = experiment: Antibacterial activity against community-associated methicillin-resistant Staphylococcus aureus isolate 145 by broth microdilution assay; format: functional; summary of the method: as §1
Staphylococcus aureus [12] = experiment: Antibacterial activity against vancomycin-heteroresistant Staphylococcus aureus isolate 443 by broth microdilution assay; format: functional; summary of the method: as §1
Staphylococcus aureus [13] = experiment: Antibacterial activity against vancomycin-intermediate Staphylococcus aureus isolate 435 by broth microdilution assay; format: functional; summary of the method: as §1
Staphylococcus aureus [14] = experiment: Antibacterial activity against hospital-associated methicillin-resistant Staphylococcus aureus isolate 360 infected in neutropenic BALB/c mouse lung infection model assessed as reduction of CFU at 40 mg/kg, sc administered every 12 hrs measured after 24 hrs
Staphylococcus aureus [15] = experiment: Antibacterial activity against vancomycin-intermediate Staphylococcus aureus isolate 440 (A6298) infected in neutropenic BALB/c mouse lung infection model assessed as reduction of CFU at 40 mg/kg, sc administered every 12 hrs measured after 24 hrs
Staphylococcus aureus [16] = experiment: Antibacterial activity against vancomycin-intermediate Staphylococcus aureus isolate 453 (NRS23) infected in neutropenic BALB/c mouse lung infection model assessed as reduction of CFU at 40 mg/kg, sc administered every 12 hrs measured after 48 hrs; note: unit not given here
Staphylococcus aureus [17] = experiment: Antibacterial activity against hospital-associated methicillin-resistant Staphylococcus aureus isolate 412 infected in neutropenic BALB/c mouse lung infection model assessed as reduction of CFU at 40 mg/kg, sc administered every 12 hrs measured after 24 hrs; note: unit not given here
Staphylococcus aureus [18] = experiment: Antibacterial activity against hospital-associated methicillin-resistant Staphylococcus aureus isolate 336 infected in neutropenic BALB/c mouse lung infection model assessed as reduction of CFU at 40 mg/kg, sc administered every 12 hrs measured after 24 hrs; note: unit not given here
Staphylococcus aureus [19] = experiment: Antibacterial activity against hospital-associated methicillin-resistant Staphylococcus aureus isolate 336 infected in neutropenic BALB/c mouse lung infection model assessed as reduction of CFU at 40 mg/kg, sc administered every 12 hrs measured after 48 hrs; note: unit not given here
Staphylococcus aureus [20] = experiment: Antibacterial activity against vancomycin-intermediate Staphylococcus aureus isolate 435 infected in neutropenic BALB/c mouse lung infection model assessed as reduction of CFU at 40 mg/kg, sc administered every 12 hrs measured after 48 hrs; note: unit not given here
Staphylococcus aureus [21] = experiment: Antibacterial activity against community-associated methicillin-resistant Staphylococcus aureus isolate 156 infected in neutropenic BALB/c mouse lung infection model assessed as reduction of CFU at 40 mg/kg, sc administered every 12 hrs measured after 24 hrs; note: unit not given here
Staphylococcus aureus [22] = experiment: Antibacterial activity against hospital-associated methicillin-resistant Staphylococcus aureus isolate 56 (494) infected in neutropenic BALB/c mouse lung infection model assessed as reduction of CFU at 40 mg/kg, sc administered every 12 hrs measured after 24 hrs; note: unit not given here
Staphylococcus aureus [23] = experiment: Antibacterial activity against vancomycin-heteroresistant Staphylococcus aureus isolate 443 infected in neutropenic BALB/c mouse lung infection model assessed as reduction of CFU at 40 mg/kg, sc administered every 12 hrs measured after 24 hrs; note: unit not given here
Staphylococcus aureus [24] = experiment: Antibacterial activity against vancomycin-intermediate Staphylococcus aureus isolate 454 (NRS404) infected in neutropenic BALB/c mouse lung infection model assessed as reduction of CFU at 40 mg/kg, sc administered every 12 hrs measured after 48 hrs; note: unit not given here
Staphylococcus aureus [25] = experiment: Antibacterial activity against vancomycin-heteroresistant Staphylococcus aureus isolate 38 (Mu3) infected in neutropenic BALB/c mouse lung infection model assessed as reduction of CFU at 40 mg/kg, sc administered every 12 hrs measured after 24 hrs
Staphylococcus aureus [26] = experiment: Antibacterial activity against vancomycin-intermediate Staphylococcus aureus isolate 435 infected in neutropenic BALB/c mouse lung infection model assessed as reduction of CFU at 40 mg/kg, sc administered every 12 hrs measured after 24 hrs; note: unit not given here
Staphylococcus aureus [27] = experiment: Antibacterial activity against vancomycin-heteroresistant Staphylococcus aureus isolate 443 infected in neutropenic BALB/c mouse lung infection model assessed as reduction of CFU at 40 mg/kg, sc administered every 12 hrs measured after 48 hrs; note: unit not given here
Staphylococcus aureus [28] = experiment: Antibacterial activity against vancomycin-intermediate Staphylococcus aureus isolate 454 (NRS404) infected in neutropenic BALB/c mouse lung infection model assessed as reduction of CFU at 40 mg/kg, sc administered every 12 hrs measured after 24 hrs; note: unit not given here
Staphylococcus aureus [29] = experiment: Antibacterial activity against vancomycin-intermediate Staphylococcus aureus isolate 453 (NRS23) infected in neutropenic BALB/c mouse lung infection model assessed as reduction of CFU at 40 mg/kg, sc administered every 12 hrs measured after 24 hrs; note: unit not given here
Staphylococcus aureus [30] = experiment: Antibacterial activity against hospital-associated methicillin-resistant Staphylococcus aureus isolate 152 infected in neutropenic BALB/c mouse lung infection model assessed as reduction of CFU at 40 mg/kg, sc administered every 12 hrs measured after 24 hrs; note: unit not given here
Staphylococcus aureus [31] = experiment: Antibacterial activity against community-associated methicillin-resistant Staphylococcus aureus isolate 145 infected in neutropenic BALB/c mouse lung infection model assessed as reduction of CFU at 40 mg/kg, sc administered every 12 hrs measured after 24 hrs; note: unit not given here
Staphylococcus aureus [32] = experiment: Antibacterial activity against vancomycin-intermediate Staphylococcus aureus isolate 440 (A6298) infected in neutropenic BALB/c mouse lung infection model assessed as reduction of CFU at 40 mg/kg, sc administered every 12 hrs measured after 48 hrs
Staphylococcus aureus [33] = experiment: Antibacterial activity against community-associated methicillin-resistant Staphylococcus aureus isolate 145 infected in neutropenic BALB/c mouse lung infection model assessed as reduction of CFU at 40 mg/kg, sc administered every 12 hrs measured after 48 hrs; note: unit not given here

SMILES | MIC (Staphylococcus aureus [1]) [µg/mL] | MIC (Staphylococcus aureus [2]) [µg/mL] | MIC (Staphylococcus aureus [3]) [µg/mL] | MIC (Staphylococcus aureus [4]) [µg/mL] | MIC (Staphylococcus aureus [5]) [µg/mL] | MIC (Staphylococcus aureus [6]) [µg/mL] | MIC (Staphylococcus aureus [7]) [µg/mL] | MIC (Staphylococcus aureus [8]) [µg/mL] | MIC (Staphylococcus aureus [9]) [µg/mL] | MIC (Staphylococcus aureus [10]) [µg/mL] | MIC (Staphylococcus aureus [11]) [µg/mL] | MIC (Staphylococcus aureus [12]) [µg/mL] | MIC (Staphylococcus aureus [13]) [µg/mL] | further results
CCCCCCCCCC(=O)N[C@@H](Cc1c[nH]c2ccccc12)C(=O)N[C@H](CC(N)=O)C(=O)N[C@@H](CC(=O)O)C(=O)N[C@@H]1C(=O)NCC(=O)N[C@@H](CCCN)C(=O)N[C@@H](CC(=O)O)C(=O)N[C@H](C)C(=O)N[C@@H](CC(=O)O)C(=O)NCC(=O)N[C@H](CO)C(=O)N[C@@H]([C@H](C)CC(=O)O)C(=O)N[C@@H](CC(=O)c2ccccc2N)C(=O)O[C@@H]1C | 0.5 (≈ 0.309 µM) | 1 (≈ 0.617 µM) | 0.5 (≈ 0.309 µM) | 0.5 (≈ 0.309 µM) | 1 (≈ 0.617 µM) | 0.5 (≈ 0.309 µM) | 0.5 (≈ 0.309 µM) | 1 (≈ 0.617 µM) | 0.5 (≈ 0.309 µM) | 0.5 (≈ 0.309 µM) | 0.5 (≈ 0.309 µM) | 0.5 (≈ 0.309 µM) | 0.5 (≈ 0.309 µM) | 
CCC[C@@H]1C[C@@H](C(=O)N[C@@H]([C@H]2O[C@H](SC)[C@H](O)[C@@H](O)[C@H]2O)[C@H](C)Cl)N(C)C1 [CLINDAMYCIN] | ≥ 8 | ≤ 0.5 | 0.125 (≈ 0.294 µM) | ≤ 0.5 | ≥ 8 | 0.25 (≈ 0.588 µM) | ≥ 8 | ≥ 8 | ≥ 8 | ≤ 0.5 | ≥ 8 | ≥ 8 | ≤ 0.5 | 
CCCCCCCCCCNCCN[C@@]1(C)C[C@H](O[C@H]2[C@H](Oc3c4cc5cc3Oc3ccc(cc3Cl)[C@@H](O)[C@@H](NC(=O)[C@@H](CC(C)C)NC)C(=O)N[C@@H](CC(N)=O)C(=O)N[C@H]5C(=O)N[C@H]3C(=O)N[C@H](C(=O)N[C@H](C(=O)O)c5cc(O)c(CNCP(=O)(O)O)c(O)c5-c5cc3ccc5O)[C@H](O)c3ccc(c(Cl)c3)O4)O[C@H](CO)[C@@H](O)[C@@H]2O)O[C@@H](C)[C@H]1O [TELAVANCIN] | 0.5 (≈ 0.285 µM) | 1 (≈ 0.57 µM) | 0.25 (≈ 0.142 µM) | 0.5 (≈ 0.285 µM) | 1 (≈ 0.57 µM) | 0.5 (≈ 0.285 µM) | 0.5 (≈ 0.285 µM) | 1 (≈ 0.57 µM) | 0.5 (≈ 0.285 µM) | 0.5 (≈ 0.285 µM) | 0.5 (≈ 0.285 µM) | 0.5 (≈ 0.285 µM) | 1 (≈ 0.57 µM) | Activity (Staphylococcus aureus [14]): Active; Activity (Staphylococcus aureus [15]): Active; Activity (Staphylococcus aureus [16]): Active; Activity (Staphylococcus aureus [17]): Active; Activity (Staphylococcus aureus [18]): Active; Activity (Staphylococcus aureus [19]): inactive; Activity (Staphylococcus aureus [20]): inactive; Activity (Staphylococcus aureus [21]): Active; Activity (Staphylococcus aureus [22]): Active; Activity (Staphylococcus aureus [23]): Active; Activity (Staphylococcus aureus [24]): Active; Activity (Staphylococcus aureus [25]): Active; Activity (Staphylococcus aureus [26]): Active; Activity (Staphylococcus aureus [27]): inactive; Activity (Staphylococcus aureus [28]): Active; Activity (Staphylococcus aureus [29]): Active; Activity (Staphylococcus aureus [30]): Active; Activity (Staphylococcus aureus [31]): Active; Activity (Staphylococcus aureus [32]): Active; Activity (Staphylococcus aureus [33]): inactive
CN(C)c1cc(NC(=O)CNC(C)(C)C)c(O)c2c1C[C@H]1C[C@H]3[C@H](N(C)C)C(O)=C(C(N)=O)C(=O)[C@@]3(O)C(O)=C1C2=O [TIGECYCLINE] | 0.5 (≈ 0.854 µM) | 0.125 (≈ 0.213 µM) | 0.25 (≈ 0.427 µM) | 0.25 (≈ 0.427 µM) | 0.125 (≈ 0.213 µM) | 0.5 (≈ 0.854 µM) | 0.5 (≈ 0.854 µM) | 0.125 (≈ 0.213 µM) | 0.25 (≈ 0.427 µM) | 0.125 (≈ 0.213 µM) | 0.25 (≈ 0.427 µM) | 0.25 (≈ 0.427 µM) | 0.25 (≈ 0.427 µM) | 
O=C(O)c1cn(C2CC2)c2cc(N3CCNCC3)c(F)cc2c1=O [CIPROFLOXACIN] | ≥ 16 | ≥ 16 | 0.5 (≈ 1.51 µM) | ≥ 16 | ≥ 16 | 0.5 (≈ 1.51 µM) | ≥ 16 | ≥ 16 | ≥ 16 | ≥ 16 | 8 (≈ 24.1 µM) | ≥ 16 | ≥ 16 | 
